The source made the active and inactive calls.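 How the source made its calls, unless noted: active means inhibition above 20% together with a positive visual image hit; inconclusive means visual image hit but inhibition not above 20%; inactive means no visual image hit.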
How the values were obtained:
[1] = inhibitors of TNFa-induced NFkB p65 translocation, primary screen, imaging, HUVEC, MLSMR starter and 10KST1 sets (AID 438); details: HUVEC TNFa-induced p65 nuclear translocation; cell count: measured here: nuclei count (cytotoxicity indicator), at 2.08 µM; inhibition: at 2 µM, stronger effect = higher value, 0% TNFa-plus-vehicle, 100% no-TNFa wells;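 further: compound added about 3h40 before a 20 min TNFalpha stimulation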;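 on inhibition: signal is the nuclear over cytoplasmic p65 intensity ratio per well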
[2] = reduction of polyQ htt aggregates in cells – imaging, exon1htt(103Q)mCFP cells, high-content imaging, primary screen (AID 483;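 active means visual image review flags a hit and inhibition of aggregation exceeds 20%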;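 further: compound exposure lasted 3 days before fixation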;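 on nuclei count: percent of the per-plate median nuclei count of sample wells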); details: exon1htt(103Q)mCFP cell line, aggregate imaging, at 2 µM; inhibition of aggregation: stronger effect = higher value; nuclei count: measured here: cell count, toxicity
[3] = endothelial E-selectin expression blockers – imaging, HUVEC, immunofluorescence, MLSMR starter and 10KST1 sets, primary screen (AID 487;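 active means visually confirmed hit in the image check and inhibition above 20%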;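 on inhibition: signal is fraction of cell area covered by stained E-selectin grains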;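 on nuclei count: 100% = median nuclei count of all wells on the same plate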); details: HUVEC TNFalpha-induced E-selectin immunofluorescence imaging, at 2 µM; inhibition: stronger effect = higher value; nuclei count: measured here: cell number, toxicity
[4] = target: Voltage-gated potassium channel subunit beta-2 (Rattus norvegicus) (UniProt P62483); test: inhibitors of rat Kvbeta2 reductase activity – biochemical, NADPH fluorescence, primary screen (AID 622;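 active means fluorescence slope higher than the sample average by over 3 SD, cut at about -0.22 in these data, passing the limit was not always enough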;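 further: slope of raw intensity against log time taken from 70 to 1610 s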); details: recombinant KvBeta, 4-cyanobenzaldehyde reduction, at 10 µM, stronger effect = higher value
[5] = target: Voltage-gated potassium channel subunit beta-2 (Rattus norvegicus) (UniProt P62483); test: enhancers of rat Kvbeta2 NADPH turnover – biochemical, NADPH fluorescence, primary screen (AID 623;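 active means NADPH fluorescence slope more negative than the mean of all samples by about 3 SD, 99.7% confidence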;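 further: fluorescence intensity change per second fitted from 20 to 320 s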); details: Recombinant KvBeta, NADPH fluorescence decrease slope, 10 min; at 10 µM; stronger effect = lower value
[6] = target: Muscarinic acetylcholine receptor M4 (Homo sapiens) (UniProt P08173); test: M4-linked GIRK flux change, two-sided – cell-based, HEK293 M4/GIRK, thallium flux, BTC-AM, M4 allosteric agonist project, primary screen (AID 625;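 active means fluorescence slope after compound addition differing from the mean of all tested samples at 99.7% confidence, mostly higher but some lower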;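 further: thallium influx through GIRK channels coupled to M4 in HEK293 cells with BTC-AM dye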); details: at 10 µM, actives lie on both sides
Method in brief: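 Assay system: HEK293 cells with M4 receptor and GIRK channels / Controls: carbachol and DMSO controls / Schedule: 1 h dye loading, 2 min kinetic read / Technique: kinetic fluorescence with BTC-AM dye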

[7] = blockers of RIG-like receptor reporter activation – cell-based, Sendai virus stimulus, luciferase, 10K MLSCN set, TLR/RLR signaling modifier project, primary screen (AID 602276;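 active means inhibition at or above 50% at 10 µM; inactive means inhibition below 50%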;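 further: firefly luciferase from ISG56 promoter only with Renilla not read in this screen; 0% = Sendai virus plus DMSO and 100% = medium plus DMSO without virus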); details: HEK293 RL24 IRF3 luciferase reporter, at 10 µM, stronger effect = higher value
[8] = TLR3 IRF3 reporter activation blockers – cell-based, poly I:C stimulus, luciferase, 10K MLSCN set, primary screen (AID 602277;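 active means inhibition of the reporter signal at or above 50%; inactive means inhibition below 50%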); details: HEK293-TLR3 RL24 IRF3 luciferase reporter, at 10 µM, stronger effect = higher value

Muscarinic acetylcholine receptor M4 (Homo sapiens), sequence (P08173 whole entry, looked up): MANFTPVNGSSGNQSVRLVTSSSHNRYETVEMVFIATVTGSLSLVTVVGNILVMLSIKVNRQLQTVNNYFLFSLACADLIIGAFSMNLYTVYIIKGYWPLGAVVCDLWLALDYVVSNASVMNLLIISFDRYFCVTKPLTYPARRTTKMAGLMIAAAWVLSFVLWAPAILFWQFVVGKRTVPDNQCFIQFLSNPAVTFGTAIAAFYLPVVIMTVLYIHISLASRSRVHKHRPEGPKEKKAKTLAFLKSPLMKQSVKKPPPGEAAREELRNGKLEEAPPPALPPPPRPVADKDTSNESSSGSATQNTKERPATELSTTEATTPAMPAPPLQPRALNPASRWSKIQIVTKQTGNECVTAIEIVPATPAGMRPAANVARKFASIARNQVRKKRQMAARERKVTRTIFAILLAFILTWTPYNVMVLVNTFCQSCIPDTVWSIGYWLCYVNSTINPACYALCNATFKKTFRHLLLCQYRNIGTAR
Voltage-gated potassium channel subunit beta-2 (Rattus norvegicus), sequence (P62483 whole entry, looked up): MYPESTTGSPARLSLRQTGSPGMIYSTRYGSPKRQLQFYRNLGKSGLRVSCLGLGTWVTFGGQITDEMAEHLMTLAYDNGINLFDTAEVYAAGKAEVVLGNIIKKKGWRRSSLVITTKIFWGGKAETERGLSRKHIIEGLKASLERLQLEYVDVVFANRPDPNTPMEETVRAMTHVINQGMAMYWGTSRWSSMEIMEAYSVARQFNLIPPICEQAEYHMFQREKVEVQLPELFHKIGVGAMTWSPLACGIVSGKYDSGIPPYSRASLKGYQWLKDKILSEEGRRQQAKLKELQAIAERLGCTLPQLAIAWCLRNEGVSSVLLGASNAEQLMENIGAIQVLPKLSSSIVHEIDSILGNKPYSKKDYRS

| SMILES | cell count [1] | inhibition [1] | inhibition of aggregation [2] | nuclei count [2] | inhibition [3] | nuclei count [3] | fluorescence slope [4] | NADPH fluorescence slope [5] | fluorescence slope [6] | inhibition [7] | inhibition [8] |
| --- | --- | --- | --- | --- | --- | --- | --- | --- | --- | --- | --- |
| Cc1onc(-c2c(Cl)cccc2Cl)c1C(=O)NCCN1CCOCC1 | 548 | 5.1% (inactive) | -1.4% (inactive) | 98.9% | -48.2% (inactive) | 108% | -0.471 (inactive) | 3e-06 (inactive) | 0.00527 (inactive) | 21.3% (inactive) | 16.3% (inactive) |
| O=C(c1noc2c1CCc1ccccc1-2)N1CCOCC1 | 234 | -5.4% (inactive) | 18.9% (inactive) | 90.2% | -35.7% (inactive) | 120% | -0.572 (inactive) | 2.9e-06 (inactive) | 0.0064 (inactive) | -5.37% (inactive) | -37.8% (inactive) |
| CCc1nnc(NC(=O)c2ccc(-c3cccc(C(F)(F)F)c3)o2)s1 | 730 | -2.9% (inactive) | 43.6% (inactive) | 76.5% | -24.2% (inactive) | 99.1% | -0.528 (inactive) | -4.6e-05 (inactive) | 0.00667 (inactive) | -0.00167% (inactive) | -0.904% (inactive) |
| COc1ccc(OC)c(C2C3=C(CCCC3=O)Nc3c2c(=O)n(C)c(=O)n3C)c1 (stereo not drawn) | 508 | 1.4% (inactive) | 4.8% (inactive) | 89.5% | -15.1% (inactive) | 96.3% | -0.547 (inactive) | -0.000161 (inactive) | 0.00407 (inactive) | 4.02% (inactive) | 0.406% (inactive) |
| Cc1cccn2cc(-c3ccccc3)nc12 | 394 | 1.7% (inactive) | -5.2% (inactive) | 103% | -36.2% (inactive) | 89.3% | -0.557 (inactive) | -1.4e-05 (inactive) | 0.00519 (inactive) | 2.94% (inactive) | -39.3% (inactive) |
| O=C1CSC(c2cn(-c3ccccc3)nc2-c2cccs2)N1CC1CCCO1 (stereo not drawn) | 453 | -2.6% (inactive) | 10.2% (inactive) | 101% | -83.2% (inactive) | 117% | -0.534 (inactive) | -3e-05 (inactive) | 0.00528 (inactive) | 18.7% (inactive) | 26.5% (inactive) |
| CSc1nc(N2CCOCC2)c2c(c1C#N)CCCCC2 | 690 | -11.9% (inactive) | -18.9% (inactive) | 117% | -4.6% (inactive) | 111% | -0.579 (inactive) | 2.1e-05 (inactive) | 0.00519 (inactive) | 23% (inactive) | 27.5% (inactive) |
| CN(CC(=O)N1CCN(c2ccc(F)cc2)CC1)S(=O)(=O)c1ccc(F)cc1 | 389 | -5.2% (inactive) | -9.8% (inactive) | 103% | -100% (inactive) | 121% | -0.595 (inactive) | -6.1e-05 (inactive) | 0.00279 (inactive) | 11.3% (inactive) | -4.19% (inactive) |
| Cn1cccc1C1NC(=O)c2c(sc3c2CCC(C(C)(C)C)C3)N1 (stereo not drawn) | 495 | 1.7% (inactive) | -10.6% (inactive) | 93% | -107% (inactive) | 127% | -0.19 (inactive) | -1.5e-05 (inactive) | 0.00584 (inactive) | -3.95% (inactive) | -48.7% (inactive) |
| O=C1NC(=O)C2(CCC(C(=O)O)C2)N1 (stereo not drawn) | 557 | -17.5% (inactive) | -0.1% (inactive) | 100% | -72.3% (inactive) | 119% | -0.408 (inactive) | 3.7e-05 (inactive) | 0.00541 (inactive) | 13.2% (inactive) | 17.5% (inactive) |
| O=C(CCSc1ccccc1)N1CCN(C(=O)c2ccco2)CC1 | 462 | -11.1% (inactive) | 2% (inactive) | 102% | -29.7% (inactive) | 97.1% | -0.603 (inactive) | -3.1e-05 (inactive) | 0.0052 (inactive) | -23.3% (inactive) | -56% (inactive) |
| CCCCn1c(SCc2cccnc2)nc2c1c(=O)n(C)c(=O)n2C | 502 | -7.2% (inactive) | 27.2% (inactive) | 90.8% | -15.9% (inactive) | 198% | -0.511 (inactive) | -3.3e-05 (inactive) | 0.00468 (inactive) | -4.82% (inactive) | 0.323% (inactive) |
| Cn1c(=O)cc(OCC(=O)N2CCN(c3cccc(C(F)(F)F)c3)CC2)c2ccccc21 | 377 | -8.3% (inactive) | -13.4% (inactive) | 118% | -12.8% (inactive) | 113% | -0.426 (inactive) | 6.8e-05 (inactive) | 0.00701 (inactive) | 13.7% (inactive) | 15.2% (inactive) |
| CCC(=O)N1CCc2cc(S(=O)(=O)CCC(=O)Nc3nc(C)cs3)ccc21 | 606 | 5.7% (inactive) | 9.7% (inactive) | 95.8% | -144% (inactive) | 158% | -0.439 (inactive) | 7.6e-05 (inactive) | 0.00524 (inactive) | 19.2% (inactive) | 21.5% (inactive) |
| CCOC(=O)CNC(=O)Cn1cnc2c(nnn2-c2cccc(Cl)c2)c1=O | 629 | -10% (inactive) | -8.9% (inactive) | 140% | -41.7% (inactive) | 110% | -0.477 (inactive) | 4.8e-05 (inactive) | 0.00553 (inactive) | -3.21% (inactive) | 5.01% (inactive) |
| CCCn1c(=N)n(CCOc2ccc(OC)cc2)c2ccccc21 | 665 | 21.3% (inactive) | 5.9% (inactive) | 92.6% | 15.1% (inactive) | 139% | -0.466 (inactive) | -4.2e-05 (inactive) | 0.00387 (inactive) | 20.2% (inactive) | 15.4% (inactive) |
| CC(=O)Oc1cccc(/C=c2\sc3nc(-c4ccco4)nn3c2=O)c1 | 324 | -0.6% (inactive) | -30% (inactive) | 103% | -69.5% (inactive) | 80.7% | -0.549 (inactive) | -3e-05 (inactive) | 0.00624 (inactive) | 21.5% (inactive) | 16.1% (inactive) |
| Cn1cccc1C(=O)NC(=O)CSc1nnc(C2CC2)n1-c1ccccc1 | 670 | -2% (inactive) | -30.7% (inactive) | 93.6% | 27.3% (inactive) | 62.6% | -0.589 (inactive) | 4.6e-06 (inactive) | 0.00691 (inactive) | 26.6% (inactive) | 9.42% (inactive) |
| CCOc1ccc(-n2c(C)nc3c(cnn3-c3ccc(Cl)cc3)c2=O)cc1 | 238 | -9% (inactive) | -23.6% (inactive) | 96.9% | 2.1% (inactive) | 109% | -0.58 (inactive) | -4.1e-06 (inactive) | 0.00771 (inactive) | -2.74% (inactive) | -8.54% (inactive) |
| Nc1nc2ccccc2n1/N=C/c1ccc(Br)cc1 | 334 | -2.9% (inactive) | -2.4% (inactive) | 87.2% | 12.6% (inactive) | 92.2% | -0.47 (inactive) | -3.8e-05 (inactive) | 0.00585 (inactive) | -55% (inactive) | -127% (inactive) |
| O=C(NCc1ccccn1)c1ccc2nc(-c3ccco3)c(-c3ccco3)nc2c1 | 626 | -27.2% (inactive) | -52.7% (inactive) | 82.3% | -147% (inactive) | 103% | -0.504 (inactive) | -2.5e-05 (inactive) | 0.00242 (inactive) | 10.9% (inactive) | 3.28% (inactive) |
| Cc1cccc(-n2c(N)c(C(=O)N3CCN(C)CC3)sc2=S)c1 | 786 | 0.5% (inactive) | -24.6% (inactive) | 96.9% | -25.5% (inactive) | 114% | -0.56 (inactive) | -2.7e-06 (inactive) | 0.00592 (inactive) | -4.11% (inactive) | 6.8% (inactive) |
| C=CCOc1cccc(C2/C(=C(\O)c3ccc(F)cc3)C(=O)C(=O)N2CCN(C)C)c1 (stereo not drawn) | 699 | -12.1% (inactive) | 20.1% (inactive) | 82.8% | 33.3% (inactive) | 99.1% | -0.493 (inactive) | -0.000177 (inactive) | 0.00287 (inactive) | 8.26% (inactive) | 15.2% (inactive) |
| Cc1ccc(S(=O)(=O)N2CCN(C(=O)CN3C(=O)NC4(CCOc5ccccc54)C3=O)CC2)cc1 (stereo not drawn) | 697 | -3.3% (inactive) | 8.6% (inactive) | 106% | -38.5% (inactive) | 112% | -0.44 (inactive) | -0.000543 (inactive) | 0.00414 (inactive) | -12.9% (inactive) | -7.58% (inactive) |
| O=c1c(-c2ccc(F)cc2)coc2c3c(ccc12)OCCO3 | 337 | 0.7% (inactive) | 14.4% (inactive) | 131% | -65.5% (inactive) | 124% | -0.501 (inactive) | -0.000205 (inactive) | 0.00582 (inactive) | -29.6% (inactive) | -86.4% (inactive) |
| CCC(Oc1ccc2ccccc2c1)C(=O)O (stereo not drawn) | 666 | -4% (inactive) | -46.2% (inactive) | 129% | -39.6% (inactive) | 137% | -0.489 (inactive) | 6e-05 (inactive) | 0.00595 (inactive) | -9.77% (inactive) | -32.2% (inactive) |
| COc1ccccc1C(=O)n1nc(-c2ccccc2)nc1N | 354 | -3.3% (inactive) | 9.7% (inactive) | 101% | -55.5% (inactive) | 119% | -0.619 (inactive) | -2.9e-05 (inactive) | 0.00374 (inactive) | 15.7% (inactive) | 11.1% (inactive) |
| O=C(Cn1cnc2c(oc3ccccc32)c1=O)N1CCN(c2ccccc2)CC1 | 648 | 10.8% (inactive) | 34.2% (inactive) | 95% | -78% (inactive) | 84.4% | -0.493 (inactive) | 1.3e-05 (inactive) | 0.00654 (inactive) | 10.1% (inactive) | 17.4% (inactive) |
